The target of the first test is Epidermal growth factor receptor (Homo sapiens, UniProt P00533). Kind of test: Inhibition of EGFR tyrosine kinase activity in EGF-stimulated human A431 cells after 60 mins by ELISA. It counts as cell-based, A-431.
Chain of Epidermal growth factor receptor (P00533 whole entry): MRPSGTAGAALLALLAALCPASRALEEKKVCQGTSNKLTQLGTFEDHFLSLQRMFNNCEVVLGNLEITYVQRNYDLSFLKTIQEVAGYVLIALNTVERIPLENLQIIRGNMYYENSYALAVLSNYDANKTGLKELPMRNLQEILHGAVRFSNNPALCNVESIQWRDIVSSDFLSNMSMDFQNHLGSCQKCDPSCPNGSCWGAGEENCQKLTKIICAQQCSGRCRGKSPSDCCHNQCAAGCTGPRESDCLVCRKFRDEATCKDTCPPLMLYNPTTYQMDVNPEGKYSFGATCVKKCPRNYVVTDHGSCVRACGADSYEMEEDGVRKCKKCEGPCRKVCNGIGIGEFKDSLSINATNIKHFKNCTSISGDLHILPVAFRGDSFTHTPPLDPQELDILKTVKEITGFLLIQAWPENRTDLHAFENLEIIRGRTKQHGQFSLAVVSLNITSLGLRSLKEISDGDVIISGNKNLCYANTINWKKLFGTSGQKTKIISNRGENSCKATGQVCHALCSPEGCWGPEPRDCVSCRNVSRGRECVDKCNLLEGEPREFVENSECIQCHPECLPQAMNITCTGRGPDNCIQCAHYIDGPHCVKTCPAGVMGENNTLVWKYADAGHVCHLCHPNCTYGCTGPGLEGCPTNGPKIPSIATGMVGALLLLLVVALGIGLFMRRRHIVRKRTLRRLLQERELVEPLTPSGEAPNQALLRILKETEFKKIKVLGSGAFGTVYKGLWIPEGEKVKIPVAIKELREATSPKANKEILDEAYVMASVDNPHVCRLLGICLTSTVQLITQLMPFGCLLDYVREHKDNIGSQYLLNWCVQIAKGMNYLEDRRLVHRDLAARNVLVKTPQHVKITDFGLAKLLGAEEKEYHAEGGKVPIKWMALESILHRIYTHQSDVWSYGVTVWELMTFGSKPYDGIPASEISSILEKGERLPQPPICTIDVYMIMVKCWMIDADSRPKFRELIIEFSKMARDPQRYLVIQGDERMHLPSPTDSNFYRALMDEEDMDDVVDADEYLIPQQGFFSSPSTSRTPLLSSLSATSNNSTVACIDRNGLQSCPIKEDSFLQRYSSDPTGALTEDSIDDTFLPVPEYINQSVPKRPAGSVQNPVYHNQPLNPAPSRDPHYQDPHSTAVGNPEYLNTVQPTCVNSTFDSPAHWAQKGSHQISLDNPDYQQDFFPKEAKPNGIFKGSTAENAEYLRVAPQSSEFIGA
Conditions: not given
For orientation: In an ELISA, binding on a coated surface is turned into a signal by an enzyme label.
Consider `Nc1nc(Nc2ccc(Cl)cc2F)c2cc(Cc3cccc4ccccc34)[nH]c2n1`, for which the IC50 – broadly, the concentration that gives 50% inhibition – was above 200 µM.
On to `COc1ccc(OC)c(Cc2cc3c(Nc4ccc(Cl)cc4F)nc(N)nc3[nH]2)c1`, for which half-maximal inhibition (IC50) required 113 µM.
Molecule `Cc1ccccc1Cc1cc2c(Nc3ccc(Cl)cc3)nc(N)nc2[nH]1` returned an IC50 of 0.24 µM.
On the same count and under the same terms, under `Cc1ccccc1Cc1cc2c(Nc3ccc(Cl)cc3F)nc(N)nc2[nH]1` stands above 200 µM.
Still for that read-out and setting: under `COc1ccc(OC)c(Cc2cc3c(Nc4ccc(Cl)cc4)nc(N)nc3[nH]2)c1` stands above 200 µM.

The target of another test is T1, Vascular endothelial growth factor receptor 2 (Homo sapiens, UniProt P35968). Kind of test: Inhibition of VEGFR2 tyrosine kinase activity in VEGF-stimulated human U251 cells after 60 mins by ELISA. The test is classed as cell-based, U-251.
T1 sequence (P35968 whole entry): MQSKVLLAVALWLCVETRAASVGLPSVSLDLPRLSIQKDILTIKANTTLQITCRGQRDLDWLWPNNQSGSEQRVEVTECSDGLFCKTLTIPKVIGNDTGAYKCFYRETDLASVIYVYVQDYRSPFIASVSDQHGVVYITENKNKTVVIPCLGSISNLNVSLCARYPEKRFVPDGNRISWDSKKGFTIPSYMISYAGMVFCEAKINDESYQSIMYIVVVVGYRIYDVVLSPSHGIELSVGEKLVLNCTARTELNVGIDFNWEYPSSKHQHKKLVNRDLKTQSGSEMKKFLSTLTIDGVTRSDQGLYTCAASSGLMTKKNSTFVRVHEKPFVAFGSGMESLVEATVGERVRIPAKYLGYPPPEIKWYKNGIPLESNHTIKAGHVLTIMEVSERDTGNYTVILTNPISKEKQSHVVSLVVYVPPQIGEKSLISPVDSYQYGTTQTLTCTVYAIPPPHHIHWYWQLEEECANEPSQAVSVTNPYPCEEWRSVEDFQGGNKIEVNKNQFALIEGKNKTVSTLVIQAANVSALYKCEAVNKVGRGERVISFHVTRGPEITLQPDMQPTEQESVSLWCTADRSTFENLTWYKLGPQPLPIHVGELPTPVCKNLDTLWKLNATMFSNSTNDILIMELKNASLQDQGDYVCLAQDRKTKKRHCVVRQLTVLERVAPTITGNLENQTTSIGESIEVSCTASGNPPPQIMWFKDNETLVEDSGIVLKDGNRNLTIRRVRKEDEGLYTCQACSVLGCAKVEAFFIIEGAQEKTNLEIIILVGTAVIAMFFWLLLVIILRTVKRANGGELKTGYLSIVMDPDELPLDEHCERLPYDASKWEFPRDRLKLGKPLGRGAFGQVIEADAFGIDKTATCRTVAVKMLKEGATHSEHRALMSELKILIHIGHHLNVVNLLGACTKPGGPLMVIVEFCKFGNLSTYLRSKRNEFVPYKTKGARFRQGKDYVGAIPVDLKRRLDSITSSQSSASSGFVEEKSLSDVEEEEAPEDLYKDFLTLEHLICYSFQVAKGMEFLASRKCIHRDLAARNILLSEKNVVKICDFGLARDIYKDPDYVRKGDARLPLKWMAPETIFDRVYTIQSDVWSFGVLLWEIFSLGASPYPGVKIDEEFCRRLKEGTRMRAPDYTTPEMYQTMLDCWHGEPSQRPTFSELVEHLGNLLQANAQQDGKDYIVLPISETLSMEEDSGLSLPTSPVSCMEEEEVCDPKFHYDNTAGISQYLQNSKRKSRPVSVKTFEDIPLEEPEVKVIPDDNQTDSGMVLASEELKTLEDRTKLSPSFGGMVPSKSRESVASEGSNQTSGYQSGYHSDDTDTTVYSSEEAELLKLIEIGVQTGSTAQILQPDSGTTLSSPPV
Conditions: not given
In the case of `Nc1nc(Nc2ccc(Cl)cc2F)c2cc(Cc3cccc4ccccc34)[nH]c2n1`, the IC50 was 0.48 µM.
The same measure, in the same setting: in the case of `COc1ccc(OC)c(Cc2cc3c(Nc4cccc(Br)c4)nc(N)nc3[nH]2)c1` it was 0.62 µM; in that of `Nc1nc(Nc2ccc(Cl)cc2)c2cc(Cc3cccc4ccccc34)[nH]c2n1`, 32.1 µM; in that of `COc1ccc(OC)c(Cc2cc3c(Nc4ccc(Cl)cc4F)nc(N)nc3[nH]2)c1`, 0.1 µM.
In the case of `Cc1ccccc1Cc1cc2c(Nc3ccc(Cl)cc3)nc(N)nc2[nH]1`, 45.4 µM corresponded to half-maximal inhibition (IC50).
Still for that read-out and setting: under `Cc1ccccc1Cc1cc2c(Nc3ccc(Cl)cc3F)nc(N)nc2[nH]1` stands 29.8 µM.
Still for that read-out and setting: under `COc1ccc(OC)c(Cc2cc3c(Nc4ccc(Cl)cc4)nc(N)nc3[nH]2)c1` stands 56.7 µM.

The target of the next test is Vascular endothelial growth factor receptor 1 (Homo sapiens, UniProt P17948). Kind of test: Inhibition of VEGFR1 tyrosine kinase activity in VEGF-stimulated human A498 cells after 60 mins by ELISA.
Chain of Vascular endothelial growth factor receptor 1 (P17948 whole entry): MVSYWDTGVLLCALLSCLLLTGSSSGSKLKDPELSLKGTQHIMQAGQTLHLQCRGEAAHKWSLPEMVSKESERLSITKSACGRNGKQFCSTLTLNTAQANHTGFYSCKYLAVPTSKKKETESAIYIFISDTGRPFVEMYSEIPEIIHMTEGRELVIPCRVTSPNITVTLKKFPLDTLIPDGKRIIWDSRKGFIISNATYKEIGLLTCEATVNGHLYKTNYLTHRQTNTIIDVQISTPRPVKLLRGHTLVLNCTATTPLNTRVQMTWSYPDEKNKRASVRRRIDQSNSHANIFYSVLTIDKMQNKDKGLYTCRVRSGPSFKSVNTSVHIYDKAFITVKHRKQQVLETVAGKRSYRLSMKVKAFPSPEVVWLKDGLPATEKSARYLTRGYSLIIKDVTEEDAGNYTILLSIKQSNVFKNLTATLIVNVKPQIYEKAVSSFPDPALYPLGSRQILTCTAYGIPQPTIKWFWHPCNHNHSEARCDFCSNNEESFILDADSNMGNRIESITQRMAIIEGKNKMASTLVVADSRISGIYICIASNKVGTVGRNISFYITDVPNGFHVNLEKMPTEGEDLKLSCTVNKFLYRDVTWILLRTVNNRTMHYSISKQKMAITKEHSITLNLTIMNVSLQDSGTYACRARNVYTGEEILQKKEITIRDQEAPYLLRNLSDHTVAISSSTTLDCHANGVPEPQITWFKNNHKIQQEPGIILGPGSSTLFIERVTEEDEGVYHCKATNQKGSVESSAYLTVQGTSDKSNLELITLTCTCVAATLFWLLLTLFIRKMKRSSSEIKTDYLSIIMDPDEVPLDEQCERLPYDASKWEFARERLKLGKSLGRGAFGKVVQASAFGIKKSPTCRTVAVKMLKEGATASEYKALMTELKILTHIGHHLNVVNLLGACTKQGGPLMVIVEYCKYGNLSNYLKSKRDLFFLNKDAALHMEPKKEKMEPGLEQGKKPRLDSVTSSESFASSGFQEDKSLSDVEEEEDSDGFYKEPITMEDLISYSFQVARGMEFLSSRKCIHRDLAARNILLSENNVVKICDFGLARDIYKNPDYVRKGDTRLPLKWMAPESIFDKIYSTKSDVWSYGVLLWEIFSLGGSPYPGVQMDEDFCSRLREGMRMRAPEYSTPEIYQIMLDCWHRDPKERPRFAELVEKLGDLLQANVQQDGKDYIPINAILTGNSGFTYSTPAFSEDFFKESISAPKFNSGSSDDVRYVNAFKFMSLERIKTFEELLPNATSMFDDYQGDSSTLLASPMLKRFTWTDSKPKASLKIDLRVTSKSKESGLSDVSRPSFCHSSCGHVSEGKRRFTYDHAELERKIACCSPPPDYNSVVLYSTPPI
Conditions: not given
It counts as cell-based. The method in brief:
(§1)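 Lysed in ice-cold TBS/0.05% triton with protease and phosphatase inhibitors, heat/ethanol-fixed. Total phosphotyrosine read by HRP anti-phosphotyrosine with luminol chemiluminescence.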
The molecule `Nc1nc(Nc2ccc(Cl)cc2F)c2cc(Cc3cccc4ccccc34)[nH]c2n1` yielded an IC50 above 200 µM.
On the same count and under the same terms, in the case of `Nc1nc(Nc2ccc(Cl)cc2)c2cc(Cc3cccc4ccccc34)[nH]c2n1` it was above 200 µM; in that of `COc1ccc(OC)c(Cc2cc3c(Nc4ccc(Cl)cc4F)nc(N)nc3[nH]2)c1`, 186 µM.
The same measure, in the same setting: in the case of `Cc1ccccc1Cc1cc2c(Nc3ccc(Cl)cc3)nc(N)nc2[nH]1` it was 45.9 µM; in that of `Cc1ccccc1Cc1cc2c(Nc3ccc(Cl)cc3F)nc(N)nc2[nH]1`, 16 µM.
Still for that read-out and setting: in the case of `COc1ccc(OC)c(Cc2cc3c(Nc4ccc(Cl)cc4)nc(N)nc3[nH]2)c1` it was 15.2 µM.

The target of the next test is Platelet-derived growth factor receptor beta (Homo sapiens, UniProt P09619). The test can be described thus: Inhibition of PDGFRbeta tyrosine kinase activity in PDGF-BB-stimulated human SF-539 cells after 60 mins by ELISA. The test is classed as cell-based.
Chain of Platelet-derived growth factor receptor beta (P09619 whole entry): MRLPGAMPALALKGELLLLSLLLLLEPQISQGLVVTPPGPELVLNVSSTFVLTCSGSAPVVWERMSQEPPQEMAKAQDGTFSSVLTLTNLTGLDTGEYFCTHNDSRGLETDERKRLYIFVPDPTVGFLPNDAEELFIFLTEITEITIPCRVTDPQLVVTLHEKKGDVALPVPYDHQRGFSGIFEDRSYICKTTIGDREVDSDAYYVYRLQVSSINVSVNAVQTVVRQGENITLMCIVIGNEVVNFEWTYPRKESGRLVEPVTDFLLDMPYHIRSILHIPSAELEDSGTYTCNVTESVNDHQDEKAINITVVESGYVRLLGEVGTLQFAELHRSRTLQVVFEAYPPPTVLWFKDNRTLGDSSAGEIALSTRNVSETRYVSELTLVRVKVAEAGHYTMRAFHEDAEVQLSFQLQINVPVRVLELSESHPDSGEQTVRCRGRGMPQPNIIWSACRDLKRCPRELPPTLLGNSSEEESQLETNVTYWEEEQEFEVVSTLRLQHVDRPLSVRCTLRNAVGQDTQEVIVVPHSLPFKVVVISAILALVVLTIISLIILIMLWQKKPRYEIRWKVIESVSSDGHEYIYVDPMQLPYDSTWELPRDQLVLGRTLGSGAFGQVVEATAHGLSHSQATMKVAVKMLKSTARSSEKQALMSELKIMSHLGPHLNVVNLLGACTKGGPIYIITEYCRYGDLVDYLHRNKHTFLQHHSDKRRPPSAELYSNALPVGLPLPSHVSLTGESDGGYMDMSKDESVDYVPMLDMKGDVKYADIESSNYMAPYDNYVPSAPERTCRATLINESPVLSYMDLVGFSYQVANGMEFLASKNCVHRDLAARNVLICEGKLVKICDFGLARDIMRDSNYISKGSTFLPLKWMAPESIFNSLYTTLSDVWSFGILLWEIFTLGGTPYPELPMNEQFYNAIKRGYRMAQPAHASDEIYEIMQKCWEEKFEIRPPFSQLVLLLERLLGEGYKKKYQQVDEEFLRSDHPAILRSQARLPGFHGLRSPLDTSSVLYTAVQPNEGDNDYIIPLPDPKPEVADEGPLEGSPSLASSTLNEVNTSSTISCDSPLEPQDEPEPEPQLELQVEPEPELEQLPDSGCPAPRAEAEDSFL
Conditions: not given
In outline:
as §1
`Nc1nc(Nc2ccc(Cl)cc2F)c2cc(Cc3cccc4ccccc34)[nH]c2n1` yielded an IC50 of 193 µM.
Regarding `COc1ccc(OC)c(Cc2cc3c(Nc4ccc(Cl)cc4F)nc(N)nc3[nH]2)c1`, half-maximal inhibition (IC50) was put at 146 µM.
The same measure, in the same setting: in the case of `Cc1ccccc1Cc1cc2c(Nc3ccc(Cl)cc3)nc(N)nc2[nH]1` it was above 300 µM.
On the same count and under the same terms, in the case of `Cc1ccccc1Cc1cc2c(Nc3ccc(Cl)cc3F)nc(N)nc2[nH]1` it was above 300 µM; in that of `COc1ccc(OC)c(Cc2cc3c(Nc4ccc(Cl)cc4)nc(N)nc3[nH]2)c1`, 44.3 µM.

The next test deals with A-431. The test can be described thus: Cytotoxicity against EGFR overexpressing human A431 after 12 hrs by cyquant DNA dye-based fluorescence method. The test is classed as functional, cell-based. To be noted: A-431, 12 h.
`Nc1nc(Nc2ccc(Cl)cc2F)c2cc(Cc3cccc4ccccc34)[nH]c2n1` showed an IC50 of 46.7 µM.
Same read-out and setting: in the case of `COc1ccc(OC)c(Cc2cc3c(Nc4cccc(Br)c4)nc(N)nc3[nH]2)c1` it was above 50 µM; in that of `COc1ccc(OC)c(Cc2cc3c(Nc4ccc(Cl)cc4F)nc(N)nc3[nH]2)c1`, 13.4 µM.
The same measure, in the same setting: under `Cc1ccccc1Cc1cc2c(Nc3ccc(Cl)cc3)nc(N)nc2[nH]1` stands 5.6 µM; under `Cc1ccccc1Cc1cc2c(Nc3ccc(Cl)cc3F)nc(N)nc2[nH]1`, above 200 µM.
In turn, `COc1ccc(OC)c(Cc2cc3c(Nc4ccc(Cl)cc4)nc(N)nc3[nH]2)c1` had an IC50 of 5.8 µM.

In another test the target is T1, Vascular endothelial growth factor receptor 2. The test can be described thus: Ratio of semaxanib IC50 to compound IC50 for VEGFR2 tyrosine kinase activity in VEGF-stimulated human U251 cells. The test is classed as cell-based. To be noted: U-251. In outline: (§2)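 U251 cells, which naturally express high VEGFR-2, were grown to 60–75% confluence, kept 18 h serum-free, then pre-treated 60 min with 0.10–333 μM inhibitor before 100 ng/mL VEGF for 10 min. Total tyrosine phosphorylation was read by fixed-cell HRP-anti-phosphotyrosine ELISA with luminol luminescence, as % of growth factor alone.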
For `Nc1nc(Nc2ccc(Cl)cc2F)c2cc(Cc3cccc4ccccc34)[nH]c2n1`, the Ratio IC50 turned out to be 25.
For `COc1ccc(OC)c(Cc2cc3c(Nc4ccc(Cl)cc4F)nc(N)nc3[nH]2)c1`, the Ratio IC50 worked out at 120.

A further test shares this target. The test can be described thus: Ratio of Sunitinib IC50 to compound IC50 for VEGFR2 tyrosine kinase activity in VEGF-stimulated human U251 cells. It counts as cell-based. To be noted: U-251. The method in brief: as §2
For `Nc1nc(Nc2ccc(Cl)cc2F)c2cc(Cc3cccc4ccccc34)[nH]c2n1`, the Ratio IC50 came out at 39.
As for `COc1ccc(OC)c(Cc2cc3c(Nc4ccc(Cl)cc4F)nc(N)nc3[nH]2)c1`, the Ratio IC50 is 189.

For the origin of these results see ChEMBL document CHEMBL1926631, “N⁴-Aryl-6-substitutedphenylmethyl-7H-pyrrolo[2,3-d]pyrimidine-2,4-diamines as receptor tyrosine kinase inhibitors” (Bioorg Med Chem, 2012).
